Hits are enriched below; roughly 2.1% of the tested compounds scored in any of these assays.
UCH37 inh: inhibitors of human UCH37 deubiquitinase, primary screen, biochemical, Ub-AMC cleavage, fluorescence. Ubiquitin carboxyl-terminal hydrolase isozyme L5 (Homo sapiens), Q9Y5K5. purified proteasome/UCH37. inhibition, % (concentration not given with the values). AID 588478, 2011. actives 0.33% (n = 330,000);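 active means mean inhibition over replicate wells above about 20%, limit read from the data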;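 further: 0% = compound-free wells with enzyme and 100% = wells lacking proteasome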
Target sequence (Q9Y5K5 whole entry, looked up): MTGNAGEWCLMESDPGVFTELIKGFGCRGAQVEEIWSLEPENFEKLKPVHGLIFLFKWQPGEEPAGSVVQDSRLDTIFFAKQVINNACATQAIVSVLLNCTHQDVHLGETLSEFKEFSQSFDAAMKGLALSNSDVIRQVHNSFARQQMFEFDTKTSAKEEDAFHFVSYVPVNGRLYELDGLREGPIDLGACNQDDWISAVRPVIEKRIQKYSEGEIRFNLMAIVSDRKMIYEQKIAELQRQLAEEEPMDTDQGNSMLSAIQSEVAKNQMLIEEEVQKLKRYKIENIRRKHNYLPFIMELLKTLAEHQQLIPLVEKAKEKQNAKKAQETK
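Reagent: Ub-AMC substrate; assay system: Proteasome-associated human UCH37 deubiquitinase; controls: no-proteasome and no-compound wells; read-out: % inhibition of Ub-AMC cleavage fluorescence; timing: 30 min preincubation with enzyme, 25 min cleavage at room temperature; signal: AMC fluorescence from Ub-AMC cleavage, excitation 355 nm, emission 460 nm; buffer or medium: Tris-HCl pH 7.4 plus ovalbumin, ATP-MgCl2, DTT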
Mot1-301 SUMO: yeast Mot1-301 growth rescue at high temperature, primary screen, SUMOylation pathway inhibitor project, S. cerevisiae, ATP luminescence, 38.5C. actives 1% (n = 320,000). growth rescue, % at 18.8 µM. S. cerevisiae Mot1-301 growth rescue; percent above DMSO median, 100 means doubled;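 active means every valid replicate shows activation above 250% relative to neutral control wells; inactive means the rest, any valid replicate at or below 250%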;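 further: OY570 slx delta 5 strain wells were the positive control but not used for scaling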
ARNT-TACC3 inh: disruptors of ARNT/TACC3 protein interaction, primary screen, biochemical, AlphaScreen, single concentration; Transforming acidic coiled-coil-containing protein 3 (Homo sapiens), Q9Y6A5; AlphaScreen His-ARNT PAS-B/GST-TACC3 binding, luminescence; TACC3 fragment carries E629A point mutation; inhibition, % at 9.99 µM; actives 0.66% (n = 390,000); AID 623870, 2012;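 active means mean inhibition of replicates at least 50% and at least half of replicates each reaching 50%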;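 further: 0% = complete ARNT plus TACC3 wells and 100% = ARNT alone without TACC3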
Efflux pump inh: inhibitors of Candida efflux pumps in yeast, primary screen, S. cerevisiae, Nile Red, multiplex. S. cerevisiae Candida pump triplex. actives 0.44% (n = 330,000). inhibition, % at 10 µM. AID 485275, 2010;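 active means plate passing quality check with inhibition over a set limit, or well fluorescence over plate mean plus 4 SD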;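 further: Nile Red retained in pooled yeast measured as flow cytometry median fluorescence; 0% = buffer negative control and 100% = Enniatin B positive control; higher means more Nile Red kept so more efflux inhibition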
RTF Ca sens act: cardiac RTF calcium sensitivity activators, primary screen, biochemical, IANBD-TnC fluorescence, EC20 calcium. Troponin I, cardiac muscle (Homo sapiens) + Troponin T, cardiac muscle (Homo sapiens) + …. IANBD-labeled TnC RTF fluorescence at EC20 calcium; 0% EC20 calcium, 100% full calcium. activation, % at 7.2 µM. actives 0.24% (n = 340,000). AID 493008, 2010;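 active means activation above the mean over all tested compounds plus 3 SD, cut at about 30% in these data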;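 further: rise in fluorescence read as greater calcium sensitivity of cardiac thin filaments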
RTF Ca sens inh: cardiac RTF calcium sensitivity inhibitors, primary screen, biochemical, IANBD-TnC fluorescence, EC70 calcium. inhibition, % at 7.15 µM. actives 0.12% (n = 340,000). IANBD-labeled cardiac RTF, Ca2+ fluorescence;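 active means inhibition above the mean inhibition of all tested compounds plus 3 SD, cut at about 17% in these data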;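 further: assay run at fixed EC70 calcium of 1.6 mM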
Cmpd fluor yeast: counter-screen for efflux pump inhibitors: compound fluorescence; shares compounds with Efflux pump inh; S. cerevisiae AD/pABC3, flow cytometry; fluorescence ratio to DMSO, % at 10 µM; actives 4% (n = 1,700); AID 588517;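 active means fluorescence ratio to DMSO above its plate's cutoff, the plate mean ratio plus 5 SD, cut at about 210% in these data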;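 further: unstained yeast with no Nile Red so the signal is compound autofluorescence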
CaMdr1 efflux inh: inhibitors of Candida albicans Mdr1 efflux, confirmation, flow cytometry, singleplex, Cherry Pick1 set; shares compounds with Efflux pump inh; S. cerevisiae AD/CaMDR1, Nile Red efflux; inhibition, % at 10 µM; actives 1% (n = 1,700); AID 588518, 2011; in the data active means inhibition above about 26%;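 further: 0% = DMSO vehicle and 100% = reference inhibitor; higher means more Nile Red retained so more efflux inhibition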
CaCdr2 efflux inh: inhibitors of Candida albicans Cdr2 efflux pump, confirmation, S. cerevisiae AD/CaCDR2, flow cytometry, cherry pick 1, singleplex; Nile Red retention; shares compounds with Efflux pump inh; AID 588520, 2011; Nile Red retention ratio vs DMSO, % at 10 µM; actives 4% (n = 1,700); in the data active means Nile Red retention ratio vs DMSO above about 190%;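 further: higher ratio means more blocking of Cdr2 efflux of the dye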
Cdr1 pump inh: inhibitors of Candida albicans Cdr1 efflux pump, confirmation, S. cerevisiae AD/CaCDR1, flow cytometry, cherry pick 1, singleplex | shares compounds with Efflux pump inh | inhibition, % at 10 µM | actives 1% (n = 1,700) | AID 588522, 2011 | Nile Red efflux;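 active means inhibition above the screen-wide mean plus twice its standard deviation, cut at about 32% in these data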
Starred values were filed as active, the others as inactive; i = inactive; / = no result shown; + = active, no number.

SMILES	UCH37 inh	Mot1-301 SUMO	ARNT-TACC3 inh	Efflux pump inh	RTF Ca sens act	RTF Ca sens inh	Cmpd fluor yeast	CaMdr1 efflux inh	CaCdr2 efflux inh	Cdr1 pump inh
CSc1ccccc1NC(=O)c1cc(-c2ccc3c(c2)OCO3)on1	-2	-13	0	1.6*	-2	6	89	0	105	0
O=C(Nc1ccc(NC(=O)c2ccc(Cl)cc2Cl)cc1)c1cccs1	-22	-14	0	1.3*	-6	10	98	0	85	0
Cc1ccc(C=NNC(=O)CNC(=O)c2cccs2)cc1	0	/	/	/	/	/	/	/	/	/
CCOC(=O)CC(C)=NNC(=O)C1CC1(c1ccccc1)c1ccccc1 (centres undefined)	0	/	/	/	/	/	/	/	/	/
Cc1c(C)c2c(c(C)c1O)CC[C@@](C)(CCC[C@H](C)CCC[C@H](C)CCCC(C)C)O2	1	35	-1	0	-2	6	/	/	/	/
CCNS(=O)(=O)c1ccc2c(c1)NCC2	2	9	-4	12*	0	-10	105	0	95	0
CCOc1ccc(C=NNC2=NCCCCC2)cc1	1	/	/	/	/	/	/	/	/	/
N#CC(=NNc1ccc(Cl)cc1)C(=O)c1ccsc1	6	/	/	/	/	/	/	/	/	/
O=Cc1cccc(Oc2ccc([N+](=O)[O-])cc2[N+](=O)[O-])c1	2	3	17	0.7*	6	-14	100	0	101	0
CCOC(=O)c1c(-c2ccccc2)csc1NC(=O)CCN1C(=O)c2ccccc2C1=O	-1	-12	1	0	5	-9	/	/	/	/
Cc1cc(C)c2c(n1)sc1c(-c3ccccc3)c(C#N)c(N)nc12	-12	-6	-8	18*	9	-9	107	0	103	0
Cc1ccc2sc(N(CCCN(C)C)C(=O)c3ccc(Br)s3)nc2c1C	-11	-13	13	0.9*	-4	-6	104	0	280*	0
COC(=O)CCCC1=CC2=CC(=O)C(C)(OC(=O)c3cccs3)C(=O)C2=CN1c1ccc(OC)cc1 (centres undefined)	3	14	0	0.7*	-1	-3	106	0	107	0
O=C(COCC(=O)NN=Cc1ccc(F)cc1)NN=Cc1ccc(F)cc1	6	/	/	/	/	/	/	/	/	/
O=C(NN=Cc1cc(Cl)ccc1O)c1ccncc1	2	/	/	/	/	/	/	/	/	/
COc1ccc2nc(N=Cc3c(C)[nH]n(-c4ccc(C)cc4)c3=O)sc2c1	5	/	/	/	/	/	/	/	/	/
C=CCNC(=S)NN=C(C)c1cccnc1	0	/	/	/	/	/	/	/	/	/
Cc1nc(-c2cccc(S(=O)(=O)N3CC(C)OC(C)C3)c2)cs1 (centres undefined)	-1	-3	-1	0	3	2	/	/	/	/
O=C(NN=Cc1ccccc1)c1cccc2ccccc12	1	/	/	/	/	/	/	/	/	/
COc1ccc(OCCSc2nc3ccccc3n2CCC(=O)O)cc1	3	10	39	0	2	5	/	/	/	/
COc1cccc(/C=C/C(=O)N2CC(C)OC(C)C2)c1OC (centres undefined)	-1	-4	2	1.7*	0	2	93	0	103	0
N#CC(C#N)=C1NC2(CCCCC2)Cc2ccccc21	1	0	-8	0	0	-7	/	/	/	/
COc1ccccc1NC(=O)c1c(N=Cc2c(O)ccc3ccccc23)cnn1C	3	/	10	0.4*	0	3	110	1	103	0
O=C(COC(=O)c1c2ccccc2cc2ccccc12)Nc1ncc(C(F)(F)F)cc1Cl	-348	19	-4	0.4*	0	-7	113	0	110	0
O=C(Cc1cccc(C(F)(F)F)c1)OCN1C(=O)c2ccccc2C1=O	6	3	3	1.3*	-2	-16	101	0	104	0
SMILES	UCH37 inh	Mot1-301 SUMO	ARNT-TACC3 inh	Efflux pump inh	RTF Ca sens act	RTF Ca sens inh	Cmpd fluor yeast	CaMdr1 efflux inh	CaCdr2 efflux inh	Cdr1 pump inh
CCCCNC(=O)c1ccc(Cn2c(=S)[nH]c3c([nH]c4ccc(OC)cc43)c2=O)cc1	-2	-2	-4	8.2*	3	2	100	0	96	0
CC[n+]1cccc(-c2nc3ccccc3s2)c1	1	-1	-11	0	-1	2	/	/	/	/
O=C(Nc1ccccc1O)c1cc2cc(Br)ccc2oc1=O	/	4	-2	1.3*	-5	2	113	1	117	0
CCOc1ccc(C2/C(=C(\O)c3ccc(OC)c(OC)c3)C(=O)C(=O)N2c2cc(C)on2)cc1OC (centres undefined)	4	-9	-1	0	4	-7	/	/	/	/
CC(=NNc1c(Cl)c(Cl)nc(C(=O)O)c1Cl)c1ccc(O)cc1	9	/	/	/	/	/	/	/	/	/
O=c1c2cc(N3CCOCC3)ccc2[nH]c(=S)n1CCCN1CCCCC1	-49	-9	3	0.6*	5	-9	97	0	94	0
COc1ccc(C=NNC(=S)NCCc2ccccc2)cc1	3	/	/	/	/	/	/	/	/	/
Cn1cc([N+](=O)[O-])c(C(=O)Nc2ccn(C34CC5CC(CC(C5)C3)C4)n2)n1	0	7	0	16*	0	-11	114	0	102	0

High-throughput results (PubChem BioAssay)
